One compound from ChEMBL document CHEMBL1127799, “Derivatives of a novel cyclopeptolide. 1. Synthesis, antifungal activity, and structure-activity relationships” (1994) can be followed below.

Broadly, the MIC is the lowest concentration found to suppress growth. The low end stands for greater potency, the high end for weaker potency.

Assay [1] relates to Meyerozyma guilliermondii. Kind of assay: Tested for minimum inhibitory concentration against Candida guilliermondii 80 (C.g) at pH 6.5. Format: functional. In a few lines: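 Broth microdilution in malt extract broth, initial pH 6.5, 1×10^3 CFU per 0.2 mL well, from liquid-nitrogen-stored Sabouraud cultures. Compound from 0.08% stock in 5% DMSO/0.2% Tween 80, final 0.05–100 μg/mL. Visual reading after 48 h at 30 °C. MIC = lowest concentration with no detectable growth. Vehicle-only negative controls.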

The species named for assay [2] is Mus musculus. Kind of assay: Tested for efficacy of compound in experimental vaginal candidosis (mouse) after oral treatment at dosage of 4 x300 mg kg e-1. Format: functional. Put shortly: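 Female NMRI mice (18–20 g; 10 per group) were hormonally conditioned and infected intravaginally with 3.5×10^4 CFU C. albicans no. 124 in 50 μL Sabouraud's glucose broth. Four doses were given by gavage or ip, at 2 h before and 2, 18 and 24 h after infection. One day after the last dose, vaginal swabs were plated on Sabouraud agar with streptomycin (0.1 mg/mL) for 48 h at 37 °C. Failed reisolation counted as cure.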

A value given as a limit tells only on which side of the number the result lay.

As for `CC[C@@H](C)[C@H]1C(=O)NCC(=O)N(C)[C@@H](C(C)C)C(=O)N[C@@H](Cc2ccc(OC)cc2)C(=O)O[C@H](C)C(=O)N2CCCC[C@H]2C(=O)N(C)[C@@H](C(C)C)C(=O)N[C@@H](C(C)C)C(=O)N(C)[C@@H](CC(=O)O)C(=O)N(C)[C@@H]([C@@H](C)CC)C(=O)N1C`, the MIC in assay [1] is above 100 µg/mL. The Efficacy in assay [2] worked out at 64%.
